Assays:
[1] = Ratio between IC50 of GPI and GPB; type: functional
[2] = system: Opioid receptors mu & kappa (Cavia porcellus); assay: Selectivity ratio between mu and kappa opioid receptor from guinea pig brain homogenate
[3] = system: Opioid receptors delta & kappa (Cavia porcellus); assay: Selectivity ratio between delta and kappa opioid receptor from guinea pig brain homogenate
[4] = species on record: Cavia porcellus; assay: Evaluated for its ability to inhibit the electrically evoked contraction of the guinea pig ileum(GPI).; type: functional
How it was run: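 Strips of guinea pig ileum longitudinal muscle–myenteric plexus were electrically stimulated and inhibition of contraction was recorded. IC50 and its standard error came from fitting mean data to the Hill equation by nonlinear least squares. Selected analogues were retested with 1000 nM CTAP as mu antagonist to look for a shift.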

[5] = molecular target: Kappa-type opioid receptor (Cavia porcellus, UniProt P41144); assay: Inhibition of binding [3H][…] at Opioid receptor kappa 1 of guinea pig brain membrane (GPB) homogenates.
Kappa-type opioid receptor, sequence (P41144 whole entry): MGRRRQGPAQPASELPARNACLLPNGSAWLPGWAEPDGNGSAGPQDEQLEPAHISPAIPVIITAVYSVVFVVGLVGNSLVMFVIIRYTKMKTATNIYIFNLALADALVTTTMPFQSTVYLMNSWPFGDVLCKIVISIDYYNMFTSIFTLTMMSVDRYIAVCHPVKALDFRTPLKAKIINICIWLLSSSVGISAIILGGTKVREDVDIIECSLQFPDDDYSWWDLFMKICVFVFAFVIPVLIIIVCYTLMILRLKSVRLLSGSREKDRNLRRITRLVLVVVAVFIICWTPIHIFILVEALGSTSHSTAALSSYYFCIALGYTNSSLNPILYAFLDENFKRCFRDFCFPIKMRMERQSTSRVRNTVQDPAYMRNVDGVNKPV
How it was run: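 Whole-brain membranes from adult male guinea pigs (200–400 g) were used. Mean ± SEM of three or more independent measurements.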

[6] = molecular target: Mu-type opioid receptor (Cavia porcellus, UniProt P97266); assay: Inhibition of binding [3H]DAMGO at Opioid receptor mu 1 of guinea pig brain membrane (GPB) homogenates.
Mu-type opioid receptor, sequence (P97266 whole entry): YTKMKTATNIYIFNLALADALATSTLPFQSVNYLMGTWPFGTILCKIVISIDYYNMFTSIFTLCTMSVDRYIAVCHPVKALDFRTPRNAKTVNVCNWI
How it was run: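 Membranes from whole brains of adult male guinea pigs (200–400 g). Displacement of [3H]DAMGO at 1.0 nM for mu sites, with 180 min incubation. Values come from at least three independent measurements and are given as mean ± SEM.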

[7] = species on record: Cavia porcellus; assay: Ability to inhibit the electrically evoked contraction of the guinea pig ileum(GPI).at concentration of 30 uM; type: functional
[8] = molecular target: Delta-type opioid receptor (Mus musculus) (UniProt P32300); assay: Agonistic activity towards Opioid receptor delta 1 was determined by evaluating the inhibitory activity towards electrically stimulated mouse vas deferens; conditions: concentration not given here
Delta-type opioid receptor (Mus musculus), sequence (P32300 whole entry, looked up): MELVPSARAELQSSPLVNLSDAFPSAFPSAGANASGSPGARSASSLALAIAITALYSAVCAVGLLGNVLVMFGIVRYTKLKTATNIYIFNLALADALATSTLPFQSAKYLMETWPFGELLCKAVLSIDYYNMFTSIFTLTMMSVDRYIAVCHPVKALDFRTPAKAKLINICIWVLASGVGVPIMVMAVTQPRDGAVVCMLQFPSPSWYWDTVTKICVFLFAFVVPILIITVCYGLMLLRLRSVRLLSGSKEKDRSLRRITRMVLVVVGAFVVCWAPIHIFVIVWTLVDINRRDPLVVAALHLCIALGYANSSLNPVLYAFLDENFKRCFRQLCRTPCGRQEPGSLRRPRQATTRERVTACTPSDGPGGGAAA

[9] = species on record: Cavia porcellus; assay: Ability to inhibit the electrically evoked contraction of the guinea pig ileum(GPI)at concentration of 30 uM; type: functional
[10] = species on record: Cavia porcellus; assay: Ability to inhibit the electrically evoked contraction of the guinea pig ileum(GPI).at concentration of 60 uM; type: functional
[11] = species on record: Cavia porcellus; assay: Compound was evaluated for its ability to inhibit the electrically evoked contraction of the guinea pig ileum(GPI).at concentration of 60 uM; type: functional

CC[C@H](C)[C@H](NC(=O)[C@H](CCCN=C(N)N)NC(=O)[C@H](CCCN=C(N)N)NC(=O)[C@H](CC(C)C)NC(=O)[C@H](Cc1ccccc1)NC(=O)[C@@H](CCCN=C(N)N)NC(=O)CNC(=O)[C@@H](N)Cc1ccc(O)cc1)C(=O)N[C@@H](CCCN=C(N)N)C(=O)N1CCC[C@H]1C(=O)N[C@@H](CCCCN)C(N)=O
Ratio [1]: > 260
Ratio [2]: 22
Ratio [3]: > 260

CC[C@H](C)[C@H](NC(=O)CNC(=O)[C@@H](N)Cc1ccc(O)cc1)C(=O)N[C@@H](Cc1ccccc1)C(=O)N[C@@H](CC(C)C)C(=O)N[C@@H](CCCN=C(N)N)C(=O)N[C@@H](CCCN=C(N)N)C(=O)N[C@H](C(=O)N[C@@H](CCCN=C(N)N)C(=O)N1CCC[C@H]1C(=O)N[C@@H](CCCCN)C(N)=O)[C@@H](C)CC
IC50 [4]: 460 nM
IC50 [5]: 40 nM
IC50 [6]: 860 nM
Ratio [1]: 12
Ratio [2]: 22

CC[C@H](C)[C@H](NC(=O)[C@H](CCCN=C(N)N)NC(=O)[C@H](CCCN=C(N)N)NC(=O)[C@H](CC(C)C)NC(=O)[C@H](Cc1ccccc1)NC(=O)CNC(=O)CNC(=O)[C@@H](N)Cc1ccc(O)cc1)C(=O)N[C@@H](CCCN=C(N)N)C(=O)N1CCC[C@H]1C(=O)N[C@@H](CCCCN)C(N)=O
IC50 [4]: 1 nM

CC[C@H](C)[C@H](NC(=O)[C@H](CCCN=C(N)N)NC(=O)[C@H](CCCN=C(N)N)NC(=O)[C@H](CC(C)C)NC(=O)[C@H](Cc1ccccc1)NC(=O)[C@H](CCCCN)NC(=O)CNC(=O)[C@@H](N)Cc1ccc(O)cc1)C(=O)N[C@@H](CCCN=C(N)N)C(=O)N1CCC[C@H]1C(=O)N[C@@H](CCCCN)C(N)=O
inhibition at 30 µM [7]: 15.6%
IC50 [5]: 240 nM
IC50 [6]: 7400 nM
Ratio [1]: > 120
Ratio [2]: 31
Ratio [3]: > 330
inhibition [8]: 30%

CC[C@H](C)[C@H](NC(=O)[C@H](CCCN=C(N)N)NC(=O)[C@H](CCCN=C(N)N)NC(=O)[C@H](CC(C)C)NC(=O)[C@H](Cc1ccccc1)NC(=O)[C@H](NC(=O)CNC(=O)[C@@H](N)Cc1ccc(O)cc1)[C@@H](C)c1ccccc1)C(=O)N[C@@H](CCCN=C(N)N)C(=O)N1CCC[C@H]1C(=O)N[C@@H](CCCCN)C(N)=O
IC50 [4]: 2800 nM
IC50 [5]: 6 nM
IC50 [6]: 112 nM
Ratio [1]: 467
Ratio [2]: 20
Ratio [3]: 112

CC[C@H](C)[C@H](NC(=O)[C@H](CCCN=C(N)N)NC(=O)[C@H](CCCN=C(N)N)NC(=O)[C@H](CC(C)C)NC(=O)[C@H](Cc1ccccc1)NC(=O)[C@@H](NC(=O)CNC(=O)[C@@H](N)Cc1ccc(O)cc1)[C@@H](C)c1ccccc1)C(=O)N[C@@H](CCCN=C(N)N)C(=O)N1CCC[C@H]1C(=O)N[C@@H](CCCCN)C(N)=O
IC50 [4]: 2190 nM
IC50 [5]: 121 nM
IC50 [6]: 1350 nM
Ratio [1]: 18
Ratio [2]: 11
Ratio [3]: 13

CC[C@H](C)[C@H](NC(=O)[C@H](CCCN=C(N)N)NC(=O)[C@H](CCCN=C(N)N)NC(=O)[C@H](CC(C)C)NC(=O)[C@H](Cc1ccccc1)NC(=O)[C@@H](CCC(=O)O)NC(=O)CNC(=O)[C@@H](N)Cc1ccc(O)cc1)C(=O)N[C@@H](CCCN=C(N)N)C(=O)N1CCC[C@H]1C(=O)N[C@@H](CCCCN)C(N)=O
IC50 [4]: 5700 nM
Ratio [1]: 5
Ratio [2]: 2.3
Ratio [3]: 12

CC[C@H](C)[C@H](NC(=O)[C@H](CCCN=C(N)N)NC(=O)[C@H](CCCN=C(N)N)NC(=O)[C@H](CC(C)C)NC(=O)[C@H](Cc1ccccc1)NC(=O)[C@@H](CCCCN)NC(=O)CNC(=O)[C@@H](N)Cc1ccc(O)cc1)C(=O)N[C@@H](CCCN=C(N)N)C(=O)N1CCC[C@H]1C(=O)N[C@@H](CCCCN)C(N)=O
IC50 [4]: 21000 nM
Ratio [1]: 55
Ratio [2]: 5
Ratio [3]: 42

CC[C@H](C)[C@H](NC(=O)[C@H](CCCNC(=N)N)NC(=O)[C@H](CCCNC(=N)N)NC(=O)[C@H](CC(C)C)NC(=O)[C@H](Cc1ccccc1)NC(=O)[C@@H](CCC(=O)O)NC(=O)CNC(=O)[C@@H](N)Cc1ccc(O)cc1)C(=O)N[C@@H](CCCNC(=N)N)C(=O)N1CCC[C@H]1C(=O)N[C@@H](CCCCN)C(N)=O
IC50 [5]: 1100 nM
IC50 [6]: 2500 nM

CC[C@H](C)[C@H](NC(=O)[C@H](CCCN=C(N)N)NC(=O)[C@H](CCCN=C(N)N)NC(=O)[C@H](CC(C)C)NC(=O)[C@H](Cc1ccccc1)NC(=O)[C@H](Cc1ccc(O)cc1)NC(=O)CNC(=O)[C@@H](N)Cc1ccc(O)cc1)C(=O)N[C@@H](CCCN=C(N)N)C(=O)N1CCC[C@H]1C(=O)N[C@@H](CCCCN)C(N)=O
IC50 [4]: 220 nM
IC50 [5]: 8.9 nM
IC50 [6]: 290 nM
Ratio [1]: 25

CC[C@H](C)[C@H](NC(=O)[C@H](CCCN=C(N)N)NC(=O)[C@H](CCCN=C(N)N)NC(=O)[C@H](CC(C)C)NC(=O)[C@H](Cc1ccccc1)NC(=O)[C@@H](NC(=O)CNC(=O)[C@@H](N)Cc1ccc(O)cc1)[C@@H](C)c1c(C)cccc1C)C(=O)N[C@@H](CCCN=C(N)N)C(=O)N1CCC[C@H]1C(=O)N[C@@H](CCCCN)C(N)=O
IC50 [4]: 40800 nM
IC50 [5]: 113 nM
IC50 [6]: 2800 nM
Ratio [1]: 360

CC[C@H](C)[C@H](NC(=O)[C@H](CCCNC(=N)N)NC(=O)[C@H](CCCNC(=N)N)NC(=O)[C@H](CC(C)C)NC(=O)[C@H](Cc1ccccc1)NC(=O)[C@@H](CCCCN)NC(=O)CNC(=O)[C@@H](N)Cc1ccc(O)cc1)C(=O)N[C@@H](CCCNC(=N)N)C(=O)N1CCC[C@H]1C(=O)N[C@@H](CCCCN)C(N)=O
IC50 [5]: 380 nM
IC50 [6]: 1900 nM

CC[C@H](C)[C@H](NC(=O)[C@H](CCCN=C(N)N)NC(=O)[C@H](CCCN=C(N)N)NC(=O)[C@H](CC(C)C)NC(=O)[C@H](Cc1ccccc1)NC(=O)[C@H](CCC(=O)O)NC(=O)CNC(=O)[C@@H](N)Cc1ccc(O)cc1)C(=O)N[C@@H](CCCN=C(N)N)C(=O)N1CCC[C@H]1C(=O)N[C@@H](CCCCN)C(N)=O
inhibition at 30 µM [9]: 48%
IC50 [5]: 150 nM
IC50 [6]: 6600 nM
Ratio [1]: > 200
Ratio [2]: 44
Ratio [3]: 20

CC[C@H](C)[C@H](NC(=O)[C@H](CCCN=C(N)N)NC(=O)[C@H](CCCN=C(N)N)NC(=O)[C@H](CC(C)C)NC(=O)[C@H](Cc1ccccc1)NC(=O)[C@@H](Cc1ccc(O)cc1)NC(=O)CNC(=O)[C@@H](N)Cc1ccc(O)cc1)C(=O)N[C@@H](CCCN=C(N)N)C(=O)N1CCC[C@H]1C(=O)N[C@@H](CCCCN)C(N)=O
inhibition at 60 µM [10]: 41.7%
IC50 [5]: 23.1 nM
IC50 [6]: 650 nM
Ratio [1]: > 2600

CC[C@@H](C)[C@@H](NC(=O)CNC(=O)[C@@H](N)Cc1ccc(O)cc1)C(=O)N[C@@H](Cc1ccccc1)C(=O)N[C@@H](CC(C)C)C(=O)N[C@@H](CCCN=C(N)N)C(=O)N[C@@H](CCCN=C(N)N)C(=O)N[C@H](C(=O)N[C@@H](CCCN=C(N)N)C(=O)N1CCC[C@H]1C(=O)N[C@@H](CCCCN)C(N)=O)[C@@H](C)CC
Inhibition [11]: 5.7%
IC50 [5]: 55 nM
IC50 [6]: 1030 nM
Ratio [1]: > 1100
Ratio [2]: 19
Ratio [3]: 260

CC[C@H](C)[C@H](NC(=O)[C@H](CCCN=C(N)N)NC(=O)[C@H](CCCN=C(N)N)NC(=O)[C@H](CC(C)C)NC(=O)[C@H](Cc1ccccc1)NC(=O)[C@H](Cc1ccccc1)NC(=O)CNC(=O)[C@@H](N)Cc1ccc(O)cc1)C(=O)N[C@@H](CCCN=C(N)N)C(=O)N1CCC[C@H]1C(=O)N[C@@H](CCCCN)C(N)=O
IC50 [4]: 1.1 nM
IC50 [5]: 0.89 nM
IC50 [6]: 27.1 nM
Ratio [1]: 1.2
Ratio [2]: 30
Ratio [3]: 315

CC[C@H](C)[C@H](NC(=O)[C@H](CCCN=C(N)N)NC(=O)[C@H](CCCN=C(N)N)NC(=O)[C@H](CC(C)C)NC(=O)[C@H](Cc1ccccc1)NC(=O)[C@@H](Cc1ccccc1)NC(=O)CNC(=O)[C@@H](N)Cc1ccc(O)cc1)C(=O)N[C@@H](CCCN=C(N)N)C(=O)N1CCC[C@H]1C(=O)N[C@@H](CCCCN)C(N)=O
IC50 [4]: 370 nM
IC50 [5]: 5.9 nM
IC50 [6]: 86 nM
Ratio [1]: 62
Ratio [2]: 15
Ratio [3]: 125

Reference: ChEMBL document CHEMBL1129348, “Effects of modifications of residues in position 3 of dynorphin A(1-11)-NH2 on kappa receptor selectivity and potency” (J Med Chem, 1996)
